Test results published in ChEMBL document CHEMBL4028833, “Novel non-trimethoxylphenyl piperlongumine derivatives selectively kill cancer cells” (Bioorg Med Chem Lett, 2017).
Calls of active or inactive are those of the source. The calls are words filed in the database; no cut-off is given here.

Tests used:
[1] = system: SAOS-2; assay: Antiproliferative activity against human Saos2 cells after 72 hrs by MTT assay; type: functional, cell-based; details: SAOS-2, 72 h
How it was run: (§1)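 Cell growth inhibition was read by MTT assay, and IC50 values were reported.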

[2] = system: SK-HEP1; assay: Antiproliferative activity against human SKHEP1 cells after 72 hrs by MTT assay; type: functional, cell-based; details: SK-HEP1, 72 h; how it was run: as §1
[3] = system: U2OS; assay: Antiproliferative activity against human U2OS cells after 72 hrs by MTT assay; type: functional, cell-based; how it was run: as §1
[4] = system: MDA-MB-231; assay: Antiproliferative activity against human MDA-MB-231 cells after 72 hrs by MTT assay; type: functional, cell-based; details: MDA-MB-231, 72 h; how it was run: as §1
[5] = system: HCT-116; assay: Antiproliferative activity against human HCT116 cells after 72 hrs by MTT assay; type: functional, cell-based; details: HCT-116, 72 h; how it was run: as §1
[6] = system: A549; assay: Antiproliferative activity against human A549 cells after 72 hrs by MTT assay; type: functional, cell-based; details: A549, 72 h; how it was run: as §1
[7] = system: WI-38; assay: Cytotoxicity against human W138 cells after 72 hrs by MTT assay; type: cell-based; details: WI-38, 72 h; how it was run: as §1
[8] = system: HCT-116; assay: Induction of reactive oxygen species generation in human HCT116 cells at 10 uM after 1 hr by DCFH-DA dye-based fluorescence microscopic analysis; type: functional, cell-based
How it was run: (§2)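 ROS was imaged by fluorescence microscopy in HCT-116 and Saos-2 cells after 1 h treatment at 10 μM. DMSO-treated cells served as the control.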

[9] = system: SAOS-2; assay: Induction of reactive oxygen species generation in human Saos2 cells at 10 uM after 1 hr by DCFH-DA dye-based fluorescence microscopic analysis relative to control; type: functional; how it was run: as §2
[10] = system: SAOS-2; assay: Induction of apoptosis in human Saos2 cells at 5 uM after 24 hrs by annexin V-FITC/propidium iodide staining-based flow cytometric method; type: functional
How it was run: (§3)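 Apoptosis was scored by fluorescence-activated cell sorting after 24 h treatment of HCT-116 and Saos-2 cells, with DMSO controls. Cell morphology was also examined. The percentage of apoptotic cells was reported at 1 and 5 μM.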

[11] = system: HCT-116; assay: Induction of reactive oxygen species generation in human HCT116 cells at 1 to 5 uM after 1 to 3 hrs by DCFH-DA dye-based fluorescence microscopic analysis; type: functional, cell-based
How it was run: (§4)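 Cellular ROS was imaged by fluorescence microscopy in HCT-116 and Saos-2 cells. Cells were treated at 1, 5 and 10 μM for 1 h and 3 h, with a DMSO control.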

[12] = system: HCT-116; assay: Induction of reactive oxygen species generation in human HCT116 cells at 1 to 10 uM by DCFH-DA dye-based fluorescence microscopic analysis; type: functional, cell-based; details: TDE = time-dependent effect; how it was run: as §4
[13] = system: SAOS-2; assay: Induction of apoptosis in human Saos2 cells at 1 uM after 24 hrs by annexin V-FITC/propidium iodide staining-based flow cytometric method; type: functional; how it was run: as §3
[14] = system: SAOS-2; assay: Cell cycle arrest in human Saos2 cells assessed as accumulation at S phase at 1 to 5 uM after 24 hrs by propidium iodide staining based flow cytometric method; type: functional
[15] = system: HCT-116; assay: Induction of apoptosis in human HCT116 cells at 5 uM after 24 hrs by annexin V-FITC/propidium iodide staining-based flow cytometric method; type: functional; how it was run: as §3
[16] = system: SAOS-2; assay: Cell cycle arrest in human Saos2 cells assessed as accumulation at G2/M phase at 1 to 5 uM after 24 hrs by propidium iodide staining based flow cytometric method; type: functional
[17] = system: HCT-116; assay: Cell cycle arrest in human HCT116 cells assessed as accumulation at G0/G1 phase after 24 hrs by propidium iodide staining based flow cytometric method; type: functional
[18] = system: HCT-116; assay: Induction of apoptosis in human HCT116 cells after 24 hrs by annexin V-FITC/propidium iodide staining-based flow cytometric method; type: functional, cell-based; how it was run: as §3
[19] = system: HCT-116; assay: Induction of apoptosis in human HCT116 cells at 1 uM after 24 hrs by annexin V-FITC/propidium iodide staining-based flow cytometric method; type: functional; how it was run: as §3
[20] = system: HCT-116; assay: Cell cycle arrest in human HCT116 cells assessed as accumulation at S phase 1 to 5 uM after 24 hrs by propidium iodide staining based flow cytometric method; type: functional
[21] = system: SAOS-2; assay: Induction of reactive oxygen species generation in human Saos2 cells at 1 to 5 uM after 1 to 3 hrs by DCFH-DA dye-based fluorescence microscopic analysis; type: functional, cell-based; how it was run: as §4
[22] = system: SAOS-2; assay: Induction of reactive oxygen species generation in human Saos2 cells at 1 to 10 uM DCFH-DA dye-based fluorescence microscopic analysis; type: functional, cell-based; details: TDE = time-dependent effect; how it was run: as §4
[23] = system: SAOS-2; assay: Induction of apoptosis in human Saos2 cells after 24 hrs by annexin V-FITC/propidium iodide staining-based flow cytometric method; type: functional, cell-based; how it was run: as §3
[24] = system: HCT-116; assay: Cell cycle arrest in human HCT116 cells accumulation at G0/G1 phase at 1 to 5 uM after 24 hrs by propidium iodide staining based flow cytometric method
[25] = system: HCT-116; assay: Cell cycle arrest in human HCT116 cells assessed as accumulation at G0/G1 phase at 1 to 5 uM after 24 hrs by propidium iodide staining based flow cytometric method; type: functional

SMILES: O=C1C(Br)=CCCN1C(=O)c1cnc2ccccc2c1
- IC50 [1]: 26.7 µM
- IC50 [2]: 75.2 µM
- IC50 [3]: 97.5 µM
- IC50 [4]: > 100 µM
- IC50 [5]: > 100 µM
- IC50 [6]: > 100 µM
- IC50 [7]: > 100 µM

SMILES: O=C(/C=C/c1ccccc1)N1CCC=C(Cl)C1=O
- Activity [8]: Active
- IC50 [1]: 0.011 µM
- IC50 [2]: 0.71 µM
- fold change (FC) [9]: 2
- Activity [10]: 21.5%
- IC50 [3]: 1.17 µM
- Activity [11]: Active
- Activity [12]: Tde
- IC50 [4]: 1.67 µM
- Activity [13]: 12.7%
- Activity [14]: inactive
- IC50 [5]: 1.67 µM
- Activity [15]: 17%
- IC50 [6]: 4.12 µM
- IC50 [7]: 84.6 µM
- Activity [16]: inactive
- Activity [17]: Dose-dependent effect
- Activity [18]: Dose-dependent effect
- Activity [19]: 16%
- Activity [20]: Active
- Activity [21]: Active
- Activity [22]: Tde
- Activity [23]: Dose-dependent effect

SMILES: COc1cc(/C=C/C(=O)N2CCC=CC2=O)cc(OC)c1OC [PIPLARTINE]
- Activity [8]: Active
- IC50 [1]: 7.31 µM
- IC50 [2]: 13.3 µM
- Activity [10]: 33%
- IC50 [3]: 9.49 µM
- IC50 [4]: 10.6 µM
- Activity [13]: 26%
- Activity [14]: inactive
- IC50 [5]: 7.34 µM
- IC50 [6]: 6.84 µM
- IC50 [7]: > 100 µM
- Activity [16]: inactive
- Activity [24]: Active
- Activity [18]: Dose-dependent effect
- Activity [20]: Active
- Activity [25]: Active
- Activity [23]: Dose-dependent effect

SMILES: O=C1C(Cl)=CCCN1C(=O)c1cnc2ccccc2c1
- IC50 [1]: 2.96 µM
- IC50 [2]: 3.52 µM
- IC50 [3]: 6.63 µM
- IC50 [4]: 8.68 µM
- IC50 [5]: 10.2 µM
- IC50 [6]: 10.6 µM
- IC50 [7]: > 100 µM

SMILES: O=C1C(Cl)=CCCN1C(=O)c1ccncc1
- IC50 [1]: 89.9 µM
- IC50 [2]: > 100 µM
- IC50 [3]: > 100 µM
- IC50 [4]: > 100 µM
- IC50 [5]: > 100 µM
- IC50 [6]: > 100 µM
- IC50 [7]: > 100 µM

SMILES: O=C1C(Cl)=CCCN1C(=O)c1ccco1
- IC50 [1]: 3.86 µM
- IC50 [2]: 13.6 µM
- IC50 [3]: 8.6 µM
- IC50 [4]: 19.2 µM
- IC50 [5]: 5.89 µM
- IC50 [6]: 18.6 µM
- IC50 [7]: > 100 µM

SMILES: O=C(/C=C/C(=O)N1CCC=C(Cl)C1=O)N1CCC=C(Cl)C1=O
- IC50 [1]: 0.82 µM
- IC50 [2]: 3.96 µM
- IC50 [3]: 7.29 µM
- IC50 [4]: 5.04 µM
- IC50 [5]: 4.2 µM
- IC50 [6]: 8.6 µM
- IC50 [7]: 89.5 µM

SMILES: O=C(/C=C/c1ccco1)N1CCC=C(Cl)C1=O
- IC50 [1]: 0.28 µM
- IC50 [2]: 1.27 µM
- IC50 [3]: 1.47 µM
- IC50 [4]: 5.52 µM
- IC50 [5]: 4.49 µM
- IC50 [6]: 8.3 µM
- IC50 [7]: > 100 µM

SMILES: O=C1C(Cl)=CCCN1C(=O)C1CC1c1ccccc1 (stereo unspecified)
- IC50 [1]: 23.5 µM
- IC50 [2]: 72.9 µM
- IC50 [3]: 68.3 µM
- IC50 [4]: 65.1 µM
- IC50 [5]: 64.5 µM
- IC50 [6]: 85.1 µM
- IC50 [7]: > 100 µM

SMILES: O=C(/C=C/c1cccnc1)N1CCC=C(Cl)C1=O
- Activity [8]: Active
- IC50 [1]: 0.53 µM
- IC50 [2]: 1.9 µM
- fold change (FC) [9]: 2
- IC50 [3]: 1.67 µM
- IC50 [4]: 2.97 µM
- IC50 [5]: 2.36 µM
- IC50 [6]: 2.97 µM
- IC50 [7]: 47 µM

SMILES: O=C1C(Cl)=CCCN1C(=O)c1cccnc1
- IC50 [1]: 2.55 µM
- IC50 [2]: 4.83 µM
- IC50 [3]: 5.67 µM
- IC50 [4]: 4.83 µM
- IC50 [5]: 3.84 µM
- IC50 [6]: 8.64 µM
- IC50 [7]: 31 µM

SMILES: O=C(C#Cc1ccccc1)N1CCC=C(Cl)C1=O
- Activity [8]: inactive
- IC50 [1]: 0.42 µM
- IC50 [2]: 1.19 µM
- fold change (FC) [9]: 2
- IC50 [3]: 1.12 µM
- IC50 [4]: 1.73 µM
- IC50 [5]: 0.92 µM
- IC50 [6]: 7.93 µM
- IC50 [7]: > 100 µM

SMILES: O=C(/C=C/c1ccoc1)N1CCC=C(Cl)C1=O
- IC50 [1]: 1.15 µM
- IC50 [2]: 2.78 µM
- IC50 [3]: 2.26 µM
- IC50 [4]: 4.97 µM
- IC50 [5]: 4.37 µM
- IC50 [6]: 11 µM
- IC50 [7]: > 100 µM
